# Results gathered from unrelated publications.
# Target: Phosphatidylinositol 4,5-bisphosphate 3-kinase catalytic subunit beta isoform (PIK3CB, Homo sapiens, UniProt P42338)
SMILES,test,conditions,remaining binding
C[C@@H]1CN(c2cc(-c3n[nH]c4ccc(OC5(C)CC5)cc34)ncn2)C[C@H](C)O1,"cell-free assay, competition with immobilised ligand",0.1 µM,59%
O=C(Nc1c[nH]nc1C(=O)NC1CCNCC1)c1cc(F)cc(F)c1,"binding, competition with immobilised ligand",1 µM,100%
Cc1cnn2ncc(-c3ccnc(N(C)C)n3)c2c1,binding,1 µM,74%
O=C(c1ccc(Nc2ncc(Cl)c(-c3cc4ccccc4s3)n2)cc1)N1CCC(N2CCCC2)CC1,"binding, competition with immobilised ligand",1 µM,100%
CN(CCCC(F)(F)F)c1nccc(-c2cnn3ncccc23)n1,binding,1 µM,100%
CS(=O)(=O)c1cc(C2(NC(=O)c3cncc4c3cnn4-c3ccc(F)cc3)CC2)ccn1,"cell-free assay, competition with immobilised ligand",1 µM,100%
CCN1CCN(Cc2ccc(C(=O)Nc3ccc(C)c(Oc4ccc5c(c4)CC(=O)N5)c3)cc2C(F)(F)F)CC1,"binding, competition with immobilised ligand",1 µM,100%
C=CC(=O)N1CCC(C(=O)NCC(=O)N2CCN(c3nc(-c4cnc(N)nc4C(F)F)nc(N4CCOCC4)n3)CC2)CC1,"binding, competition with immobilised ligand",1 µM,0.05%
C[C@@H](c1ccc(-n2cnc3c(N)ncnc32)cc1)N1CCc2nn(C)c(Cc3ccccc3)c2C1=O,"binding, competition with immobilised ligand",0.1 µM,99%
COc1cnc(Nc2cccc(S(N)(=O)=O)c2)nc1N1CCN(c2ccccc2)C(=O)C1,"binding, competition with immobilised ligand",1 µM,100%
COc1ccnn2ncc(-c3ccnc(N(C)C)n3)c12,binding,1 µM,75%
CNCc1ccccc1-c1csc([C@H](C)Nc2nc(C)nc3cc(OC)c(OC)cc23)c1,"cell-free assay, competition with immobilised ligand",1 µM,89%
O=C(NCCCN1CCOCC1)c1ccc(Nc2nccc(-c3cc4ccccc4s3)n2)cc1,"binding, competition with immobilised ligand",1 µM,100%
Cc1cc(NC(=O)c2cccc(S(F)(F)(F)(F)F)c2)cc(-n2ccn3nc(-c4cccnc4)cc23)c1,"cell-free assay, competition with immobilised ligand",1 µM,100%
N[C@H]1CCN(c2nccc(-c3cnn4ncccc34)n2)C1,binding,1 µM,100%
COc1ncc2cc3ccccc3nc2c1C#N,"cell-free assay, competition with immobilised ligand",5 µM,100%
CN(c1nccc(-c2cnn3ncccc23)n1)C1CC1,binding,1 µM,100%
COc1ccc2c(O[C@@H]3C[C@H]4C(=O)N[C@]5(C(=O)O)CC5/C=C\CCCCC[C@H](NC(=O)OC5CCCC5)C(=O)N4C3)cc(-c3csc(NC(=O)C(C)C)n3)nc2c1C (stereo partly drawn),"cell-free assay, competition with immobilised ligand",1 µM,62%
CN(C)c1nccc(-c2cnn3ncccc23)n1,binding,1 µM,50%
O=C(c1ccc(Nc2ncc(Cl)c(-c3ccc(Cl)s3)n2)cc1)N1CCC(N2CCCC2)CC1,"binding, competition with immobilised ligand",1 µM,100%
O=c1nc(-c2ccccn2)sc2ccccc12,"cell-free assay, competition with immobilised ligand",1 µM,100%
